Measurements from ChEMBL document CHEMBL1131173, “Alkoxypsoralens, novel nonpeptide blockers of Shaker-type K+ channels: synthesis and photoreactivity” (J Med Chem, 1998).

Experiments:
[1] = system: Artemia salina; assay: (§1) Compound was tested for in vitro phototoxicity against nauplii of Artemia salina after UV-irradiation; format: functional; conditions: light or radiation study
Summary of the method: (§2)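 Artemia salina nauplii were hatched for 48 h, and ten per vial were placed in 3 mL seawater containing compound from 100 nM upward in methanol. Incubation was at 25 °C either under daylight or under added UV-A (1.3 mW/cm2, incident dose 112 J/cm2). Dead nauplii were counted at 24 h to give LC50. Run in triplicate.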

[2] = system: Artemia salina; assay: (§3) Compound was tested for in vitro phototoxicity against nauplii of Artemia salina in daylight; format: functional; conditions: light or radiation study; summary of the method: as §2
[3] = system: Artemia salina; assay: Photoinduced dose modification against nauplii of Artemia salina; format: functional
Summary of the method: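 Artemia salina nauplii were collected 48 h after hatching, ten per vial in 3 mL seawater, with compound from 100 nM upward; methanol was the vehicle. Vials were incubated at 25 °C under daylight or with added UV-A (1.3 mW/cm2, incident dose 112 J/cm2). Dead nauplii were counted at 24 h to give LC50. Assays were run in triplicate.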

[4] = target: T1, Potassium voltage-gated channel subfamily A member 1 (Homo sapiens, UniProt Q09470); assay: K+ channel blocking activity as blockade at 25 uM in Xenopus laevis Ranvier nodes; format: functional
T1 sequence (Q09470 whole entry): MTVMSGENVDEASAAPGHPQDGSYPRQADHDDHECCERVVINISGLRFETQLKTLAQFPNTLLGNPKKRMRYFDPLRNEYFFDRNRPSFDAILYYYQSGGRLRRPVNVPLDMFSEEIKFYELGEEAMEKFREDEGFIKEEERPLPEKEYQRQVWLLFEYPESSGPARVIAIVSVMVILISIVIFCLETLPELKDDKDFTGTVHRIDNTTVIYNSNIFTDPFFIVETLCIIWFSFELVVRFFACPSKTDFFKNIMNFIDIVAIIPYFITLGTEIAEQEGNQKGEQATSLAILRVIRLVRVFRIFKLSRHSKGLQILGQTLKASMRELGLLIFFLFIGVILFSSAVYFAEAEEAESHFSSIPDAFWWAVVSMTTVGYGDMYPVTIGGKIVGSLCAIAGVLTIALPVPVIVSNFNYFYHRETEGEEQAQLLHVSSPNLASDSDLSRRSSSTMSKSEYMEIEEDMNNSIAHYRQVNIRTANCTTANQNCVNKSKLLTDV
Summary of the method: (§4)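 On the Ranvier node, compound was tested at 25 µM. Steady-state K+ current block (BK) was normalized to currents in normal bathing medium. Peak Na+ current block was measured at 70 mV pulse amplitude and normalized the same way. Selectivity S = BK/BNa.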

[5] = target: T1, Potassium voltage-gated channel subfamily A member 1; assay: Selectivity of K+ current blockade given by Bk/BNa in Xenopus laevis; format: functional; summary of the method: as §4
[6] = compound was tested for production of singlet oxygen, measured as decrease in absorbance of N,N-dimethyl-p-nitrosoaniline (RNO) at 440 nm after 5 hr of UV-A irradiation; format: ADME; conditions: 10 µM
Summary of the method: (§5)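 Singlet oxygen generation by compound at 10 µM in O2-saturated solution, read as RNO bleaching. Absorbance decrease was measured at 440 nm after 5 h of UV-A irradiation (4.5 mW/cm2, incident dose 81 J/cm2).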

[7] = system: Nucleic Acid; assay: Photobinding to Poly(dA-dT)-Poly(dA-dT)-DNA after UV-A irradiation; format: nucleic-acid assay
Summary of the method: (§6)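 Poly(dA-dT)-poly(dA-dT) at 10 µM in 0.1 M MOPS, pH 7.0, with compound at a 1:1 compound:DNA ratio. Samples were kept 30 min in the dark or irradiated 30 min at 365 nm (4.5 mW/cm2, 8.1 J/cm2). Melting profiles gave ΔTm = Tm(DNA+drug) − Tm(DNA), as the mean of three determinations.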

[8] = system: Nucleic Acid; assay: Photobinding to Poly(dA-dT)-Poly(dA-dT)-DNA in dark, determined by the shift of thermal transition temperature; format: nucleic-acid assay; summary of the method: as §6
[9] = as §1; summary of the method: as §2
[10] = as §3; summary of the method: as §2
[11] = target: Potassium voltage-gated channel subfamily A member 5 (Homo sapiens, UniProt P22460); assay: Blockade of peak K+ currents against Kv1.5 gene; format: functional
Potassium voltage-gated channel subfamily A member 5, sequence (P22460 whole entry): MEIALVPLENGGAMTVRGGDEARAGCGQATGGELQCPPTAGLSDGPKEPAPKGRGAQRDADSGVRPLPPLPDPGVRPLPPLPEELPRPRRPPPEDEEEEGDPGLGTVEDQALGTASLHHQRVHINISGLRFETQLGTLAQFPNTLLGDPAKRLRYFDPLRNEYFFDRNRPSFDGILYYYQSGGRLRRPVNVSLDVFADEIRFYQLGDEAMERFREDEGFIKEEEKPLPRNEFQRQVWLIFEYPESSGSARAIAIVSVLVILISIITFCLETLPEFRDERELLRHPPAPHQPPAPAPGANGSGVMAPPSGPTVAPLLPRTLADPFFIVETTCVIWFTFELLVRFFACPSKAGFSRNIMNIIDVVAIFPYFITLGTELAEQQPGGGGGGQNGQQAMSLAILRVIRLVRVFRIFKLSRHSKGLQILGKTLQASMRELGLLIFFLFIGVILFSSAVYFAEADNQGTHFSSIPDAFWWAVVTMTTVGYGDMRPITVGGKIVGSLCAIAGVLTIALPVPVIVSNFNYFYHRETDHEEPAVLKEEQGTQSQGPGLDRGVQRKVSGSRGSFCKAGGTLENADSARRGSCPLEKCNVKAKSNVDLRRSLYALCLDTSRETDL
Summary of the method: (§7)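 Whole-cell patch-clamp recording of cloned channels expressed in mammalian cells. Each compound was tested at several concentrations, and an apparent Kd for block of peak K+ current was calculated.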

[12] = target: Potassium voltage-gated channel subfamily A member 6 (Homo sapiens, UniProt P17658); assay: Blockade of peak K+ currents against Kv1.6 gene; format: functional; summary of the method: as §7
Potassium voltage-gated channel subfamily A member 6, sequence (P17658 whole entry): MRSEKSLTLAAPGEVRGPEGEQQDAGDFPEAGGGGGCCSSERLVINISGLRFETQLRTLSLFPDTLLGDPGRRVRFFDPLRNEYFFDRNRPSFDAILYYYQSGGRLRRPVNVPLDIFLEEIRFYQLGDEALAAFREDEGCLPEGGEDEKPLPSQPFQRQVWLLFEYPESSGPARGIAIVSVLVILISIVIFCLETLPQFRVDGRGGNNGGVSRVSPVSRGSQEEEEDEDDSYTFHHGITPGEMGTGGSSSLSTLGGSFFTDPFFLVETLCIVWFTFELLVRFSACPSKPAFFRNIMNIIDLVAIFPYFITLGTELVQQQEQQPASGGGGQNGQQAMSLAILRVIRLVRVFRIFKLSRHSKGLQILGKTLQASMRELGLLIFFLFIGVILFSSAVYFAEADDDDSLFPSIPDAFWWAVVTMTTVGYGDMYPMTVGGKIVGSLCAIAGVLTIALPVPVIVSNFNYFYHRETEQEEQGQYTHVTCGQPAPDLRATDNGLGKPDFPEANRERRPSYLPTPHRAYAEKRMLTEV

[13] = target: T2, Voltage-gated potassium channel KCNC1 (Homo sapiens, UniProt P48547); assay: Blockade of peak K+ currents against Kv3.1 gene; format: functional
T2 sequence (P48547 whole entry): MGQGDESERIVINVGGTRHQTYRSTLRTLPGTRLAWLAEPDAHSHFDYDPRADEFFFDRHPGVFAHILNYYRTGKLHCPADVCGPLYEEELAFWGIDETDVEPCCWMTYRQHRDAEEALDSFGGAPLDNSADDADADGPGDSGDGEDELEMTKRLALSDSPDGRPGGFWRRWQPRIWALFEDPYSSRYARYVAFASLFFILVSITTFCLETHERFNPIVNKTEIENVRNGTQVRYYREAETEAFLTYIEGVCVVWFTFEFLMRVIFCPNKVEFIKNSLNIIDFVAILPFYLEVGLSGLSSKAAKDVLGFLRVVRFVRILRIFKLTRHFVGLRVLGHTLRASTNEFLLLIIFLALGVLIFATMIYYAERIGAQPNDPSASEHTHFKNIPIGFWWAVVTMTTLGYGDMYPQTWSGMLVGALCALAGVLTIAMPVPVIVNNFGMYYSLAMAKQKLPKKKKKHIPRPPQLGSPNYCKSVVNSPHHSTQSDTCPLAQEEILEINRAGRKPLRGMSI
Summary of the method: (§8)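 Channels expressed in mammalian cells and recorded by whole-cell patch clamp. Each compound was applied at several concentrations, and the apparent dissociation constant Kd was calculated for block of peak K+ current.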

[14] = target: Potassium voltage-gated channel subfamily A member 3 (Mus musculus, UniProt P16390); assay: Blockade of peak Kv1.3 potassium currents; format: functional; summary of the method: as §8
Potassium voltage-gated channel subfamily A member 3, sequence (P16390 whole entry): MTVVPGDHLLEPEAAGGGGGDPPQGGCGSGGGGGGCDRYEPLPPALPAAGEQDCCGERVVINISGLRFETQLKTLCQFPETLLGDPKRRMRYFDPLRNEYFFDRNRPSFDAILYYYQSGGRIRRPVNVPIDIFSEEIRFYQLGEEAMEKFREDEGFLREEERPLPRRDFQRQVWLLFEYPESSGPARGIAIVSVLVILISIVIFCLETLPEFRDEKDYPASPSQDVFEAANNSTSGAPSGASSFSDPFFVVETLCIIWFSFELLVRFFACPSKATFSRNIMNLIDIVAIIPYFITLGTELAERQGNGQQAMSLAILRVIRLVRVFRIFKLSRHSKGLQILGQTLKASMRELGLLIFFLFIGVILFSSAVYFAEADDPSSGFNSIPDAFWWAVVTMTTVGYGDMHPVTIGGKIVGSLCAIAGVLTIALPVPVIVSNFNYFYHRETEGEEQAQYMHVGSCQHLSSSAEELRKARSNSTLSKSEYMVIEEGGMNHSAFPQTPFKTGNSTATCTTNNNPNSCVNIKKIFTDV

[15] = target: T1, Potassium voltage-gated channel subfamily A member 1; assay: Blockade of peak K+ currents against Kv1.1 gene; format: functional; summary of the method: as §8
[16] = target: Potassium voltage-gated channel subfamily A member 2 (Homo sapiens, UniProt P16389); assay: Blockade of peak K+ currents against Kv1.2 gene; format: functional; summary of the method: as §8
Potassium voltage-gated channel subfamily A member 2, sequence (P16389 whole entry): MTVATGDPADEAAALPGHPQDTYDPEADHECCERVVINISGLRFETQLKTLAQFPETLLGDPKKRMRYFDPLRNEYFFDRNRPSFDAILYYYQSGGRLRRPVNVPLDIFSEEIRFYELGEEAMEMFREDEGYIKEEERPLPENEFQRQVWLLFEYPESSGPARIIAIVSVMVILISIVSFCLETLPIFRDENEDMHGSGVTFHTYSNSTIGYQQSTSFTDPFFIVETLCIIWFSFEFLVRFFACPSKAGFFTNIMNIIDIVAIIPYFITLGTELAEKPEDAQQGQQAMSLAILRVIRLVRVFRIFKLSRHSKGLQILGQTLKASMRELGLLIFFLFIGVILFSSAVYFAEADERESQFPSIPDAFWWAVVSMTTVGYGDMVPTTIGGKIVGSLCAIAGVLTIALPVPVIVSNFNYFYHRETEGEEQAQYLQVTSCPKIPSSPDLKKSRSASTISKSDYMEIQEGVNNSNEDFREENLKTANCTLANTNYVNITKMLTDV

[17] = Compound was tested for production of single oxygen, measured as decrease in absorbance of N,N-dimethyl-p-nitrosoaniline (RNO) at 440 nm after 5 hr of UV-A irradiation; format: ADME; conditions: 10 µM
Summary of the method: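 Singlet oxygen from compound at 10 µM was measured in O2-saturated solution by bleaching of N,N-dimethyl-p-nitrosoaniline. The read-out was the fall in absorbance at 440 nm after 5 h of UV-A (4.5 mW/cm2, incident dose 81 J/cm2).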

[18] = Compound was tested for production of singlet oxygen, measured as decrease in absorbance of N,N-dimethyl-p-nitrosoaniline (RNO) at 440 nm after 5 hr of UV-A irradiation; format: ADME; conditions: 10 µM; summary of the method: as §5

Structure (SMILES): Cc1coc2cc3oc(=O)cc(C)c3cc12
- LC50 [1]: 0.7 µM
- LC50 [2]: > 100 µM
- Dose modification [3]: >150
- BK [4]: 25%
- Selectivity [5]: 8

Structure (SMILES): C=CCOCc1c2ccoc2c(OC)c2oc(=O)ccc12
- BK [4]: 24%
- Selectivity [5]: 6

Structure (SMILES): COc1c2ccoc2c(OC)c2oc(=O)ccc12 [ISOPIMPINELLIN]
- O2 production [6]: -5%
- ΔTm [7]: 1 °C
- ΔTm [8]: 0.5 °C
- LC50 [9]: > 100 µM
- LC50 [10]: > 100 µM

Structure (SMILES): COCc1cc(=O)oc2cc3occ(-c4ccccc4)c3cc12
- BK [4]: 27%
- Selectivity [5]: 2

Structure (SMILES): Cc1coc2cc3oc(=O)cc(CO)c3cc12
- BK [4]: 11%
- Selectivity [5]: 4

Structure (SMILES): COc1c2ccoc2cc2oc(=O)ccc12 [BERGAPTEN]
- Dose modification [3]: >40
- Kd [11]: 177 µM
- Kd [12]: 187 µM
- Kd [13]: 111 µM
- Kd [14]: 101 µM
- BK [4]: 52%
- Kd [15]: > 200 µM
- Kd [16]: 41 µM
- ΔTm [7]: 13 °C
- ΔTm [8]: 0.5 °C
- LC50 [9]: 2.5 µM
- LC50 [10]: > 100 µM
- Selectivity [5]: 14
- O2 production [17]: 5%

Structure (SMILES): Cc1coc2cc3oc(=O)ccc3cc12
- O2 production [18]: 71%
- Dose modification [3]: >200
- BK [4]: 63%
- ΔTm [7]: 9 °C
- ΔTm [8]: 1 °C
- LC50 [9]: 0.5 µM
- LC50 [10]: > 100 µM
- Selectivity [5]: 15

Structure (SMILES): Cc1cc(=O)oc2cc3c(cc12)C(C)CO3 (centres undefined)
- LC50 [1]: 25 µM
- LC50 [2]: > 100 µM
- Dose modification [3]: >4
- BK [4]: 45%
- Selectivity [5]: 22

Structure (SMILES): CCOCc1c(C)oc2c(C)c3oc(=O)cc(C)c3cc12
- O2 production [6]: 50%
- BK [4]: 55%
- ΔTm [7]: > 20 °C
- ΔTm [8]: 1 °C
- Selectivity [5]: 6

Structure (SMILES): CCOc1c2ccoc2c(OCC)c2oc(=O)ccc12
- O2 production [18]: -4%
- Kd [13]: 178 µM
- Kd [14]: 28 µM
- BK [4]: 75%
- Kd [15]: 167 µM
- Kd [16]: 23 µM
- ΔTm [7]: 0.5 °C
- ΔTm [8]: 0.5 °C
- LC50 [9]: > 100 µM
- LC50 [10]: > 100 µM
- Selectivity [5]: 14

Structure (SMILES): COc1c2c(cc3ccc(=O)oc13)CCO2
- BK [4]: 4%
- Selectivity [5]: 5

Structure (SMILES): COCc1c(C)oc2c(C)c3oc(=O)cc(C)c3cc12
- O2 production [6]: 50%
- Dose modification [3]: >5
- BK [4]: 31%
- ΔTm [7]: > 20 °C
- ΔTm [8]: 0.5 °C
- LC50 [9]: 20 µM
- LC50 [10]: > 100 µM
- Selectivity [5]: 11

Structure (SMILES): CCOc1cc(OCC)c2ccc(=O)oc2c1
- BK [4]: 40%
- Selectivity [5]: 0.7

Structure (SMILES): COc1c2occc2c(COC(C)C)c2ccc(=O)oc12
- BK [4]: 10%
- Selectivity [5]: 3

Structure (SMILES): CC1COc2cc3oc(=O)ccc3cc21 (centres undefined)
- O2 production [18]: 100%
- Dose modification [3]: >4
- BK [4]: 23%
- ΔTm [7]: 0.5 °C
- ΔTm [8]: 0.5 °C
- LC50 [9]: 25 µM
- LC50 [10]: > 100 µM
- Selectivity [5]: 3

Structure (SMILES): CCOc1cc(OCC)c2c(COC)cc(=O)oc2c1
- BK [4]: 35%
- Selectivity [5]: 1.8

Structure (SMILES): O=c1ccc2cc3c(-c4ccccc4)coc3cc2o1
- BK [4]: 68%
- Selectivity [5]: 1.4

Structure (SMILES): COc1c2occc2cc2ccc(=O)oc12 [METHOXSALEN]
- O2 production [18]: 9%
- Dose modification [3]: >40
- BK [4]: 5%
- ΔTm [7]: 10 °C
- ΔTm [8]: 1 °C
- LC50 [9]: 2.2 µM
- LC50 [10]: > 100 µM
- Selectivity [5]: 4

Structure (SMILES): COCc1c2occc2c(OC)c2ccc(=O)oc12
- O2 production [6]: 4%
- Kd [14]: 28 µM
- BK [4]: 35%
- ΔTm [7]: 1 °C
- ΔTm [8]: 1 °C
- LC50 [9]: > 100 µM
- LC50 [10]: > 100 µM
- Selectivity [5]: 26

Structure (SMILES): COCc1cc(=O)oc2cc3occ(C)c3cc12
- O2 production [18]: 43%
- Dose modification [3]: >40
- Kd [13]: 213 µM
- Kd [14]: 90 µM
- BK [4]: 52%
- Kd [15]: 56 µM
- Kd [16]: 18 µM
- ΔTm [7]: > 20 °C
- ΔTm [8]: 0.5 °C
- LC50 [9]: 2.5 µM
- LC50 [10]: > 100 µM
- Selectivity [5]: 17

Structure (SMILES): CC[N+](CC)(CC)Cc1c(C)oc2c(C)c3oc(=O)cc(C)c3cc12.[Cl-]
- O2 production [6]: 66%
- BK [4]: 27%
- ΔTm [7]: 16 °C
- ΔTm [8]: 7 °C
- Selectivity [5]: 5

Structure (SMILES): COCc1c2ccoc2c(OC)c2oc(=O)ccc12
- LC50 [1]: > 100 µM
- LC50 [2]: > 100 µM
- BK [4]: 14%
- Selectivity [5]: 3

Structure (SMILES): CC[N+](CC)(CC)Cc1c2ccoc2c(OC)c2oc(=O)ccc12
- BK [4]: 20%
- Selectivity [5]: 7

Structure (SMILES): CCOCc1c2ccoc2c(OC)c2oc(=O)ccc12
- O2 production [6]: 7%
- BK [4]: 16%
- ΔTm [7]: 1.5 °C
- ΔTm [8]: 2 °C
- Selectivity [5]: 2
